Reference: ChEMBL document CHEMBL3259728, “Design, synthesis and biological evaluation of some novel substituted quinazolines as antitumor agents” (2014)

Key:
Format in all cases: functional
T47D = experiment: Growth inhibition of human T47D cells at 10 uM after 48 hrs by SRB assay; conditions: read-out: GI
Outline: (§1)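 NCI-60 primary one-dose screen run at the US NCI, with human tumour lines from nine cancer types. Compound added once at 10^-5 M, followed by 48 h incubation. End point was sulforhodamine B protein staining read spectrophotometrically. Result given as percent growth of treated cells against untreated controls, reported as % growth inhibition.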

[1] = Growth inhibition of human BT549 cells at 10 uM after 48 hrs by SRB assay; conditions: BT-549, 48 h, read-out: GI
Outline: (§2)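 NCI primary one-dose screen. A single concentration of 10^-5 M was added to the cell culture, followed by 48 h incubation and an SRB protein-dye endpoint read spectrophotometrically. Results are growth percentage relative to untreated control cells, reported as % growth inhibition.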

[2] = Growth inhibition of human Hs578T cells at 10 uM after 48 hrs by SRB assay; conditions: Hs-578T, read-out: GI; outline: as §1
MDA-MB-231 = experiment: Growth inhibition of human MDA-MB-231 cells at 10 uM after 48 hrs by SRB assay; conditions: MDA-MB-231, 48 h, read-out: GI; outline: as §1
MCF7 = experiment: Growth inhibition of human MCF7 cells at 10 uM after 48 hrs by SRB assay; conditions: MCF7, 48 h, read-out: GI; outline: as §1
DU-145 = experiment: Growth inhibition of human DU145 cells at 10 uM after 48 hrs by SRB assay; conditions: DU-145, 48 h, read-out: GI; outline: as §1
PC-3 = experiment: Growth inhibition of human PC3 cells at 10 uM after 48 hrs by SRB assay; conditions: PC-3, 48 h, read-out: GI; outline: as §1
[3] = Growth inhibition of human UO31 cells at 10 uM after 48 hrs by SRB assay; conditions: UO-31, 48 h, read-out: GI; outline: as §1
SN12C = experiment: Growth inhibition of human SN12C cells at 10 uM after 48 hrs by SRB assay; conditions: read-out: GI; outline: as §1
[4] = Growth inhibition of human RXF393 cells at 10 uM after 48 hrs by SRB assay; conditions: RXF 393, 48 h, read-out: GI; outline: as §1
786-0 = experiment: Growth inhibition of human 786-0 cells at 10 uM after 48 hrs by SRB assay; conditions: 786-0, 48 h, read-out: GI; outline: as §2
[5] = Growth inhibition of human NCI-ADR-RES cells at 10 uM after 48 hrs by SRB assay; conditions: read-out: GI; outline: as §1
[6] = Growth inhibition of human OVCAR5 cells at 10 uM after 48 hrs by SRB assay; conditions: OVCAR-5, 48 h, read-out: GI; outline: as §1
[7] = Growth inhibition of human OVCAR3 cells at 10 uM after 48 hrs by SRB assay; conditions: OVCAR-3, 48 h, read-out: GI; outline: as §1
IGROV-1 = experiment: Growth inhibition of human IGROV1 cells at 10 uM after 48 hrs by SRB assay; conditions: IGROV-1, 48 h, read-out: GI; outline: as §1
SK-MEL-5 = experiment: Growth inhibition of human SK-MEL-5 cells at 10 uM after 48 hrs by SRB assay; conditions: SK-MEL-5, 48 h, read-out: GI; outline: as §1
MDA-MB-435 = experiment: Growth inhibition of human MDA-MB-435 cells at 10 uM after 48 hrs by SRB assay; conditions: MDA-MB-435, 48 h, read-out: GI; outline: as §1
M14 = experiment: Growth inhibition of human M14 cells at 10 uM after 48 hrs by SRB assay; conditions: M14, 48 h, read-out: GI; outline: as §1
Malme-3M = experiment: Growth inhibition of human MALME-3M cells at 10 uM after 48 hrs by SRB assay; conditions: read-out: GI; outline: as §1
U-251 = experiment: Growth inhibition of human U251 cells at 10 uM after 48 hrs by SRB assay; conditions: U-251, 48 h, read-out: GI; outline: as §1
SNB-75 = experiment: Growth inhibition of human SNB75 cells at 10 uM after 48 hrs by SRB assay; conditions: SNB-75, 48 h, read-out: GI; outline: as §1
SNB-19 = experiment: Growth inhibition of human SNB19 cells at 10 uM after 48 hrs by SRB assay; conditions: SNB-19, 48 h, read-out: GI; outline: as §1
[8] = Growth inhibition of human SF539 cells at 10 uM after 48 hrs by SRB assay; conditions: SF-539, 48 h, read-out: GI; outline: as §1
SW-620 = experiment: Growth inhibition of human SW620 cells at 10 uM after 48 hrs by SRB assay; conditions: SW-620, 48 h, read-out: GI; outline: as §1
KM12 = experiment: Growth inhibition of human KM12 cells at 10 uM after 48 hrs by SRB assay; conditions: KM12, 48 h, read-out: GI; outline: as §1
HT-29 = experiment: Growth inhibition of human HT-29 cells at 10 uM after 48 hrs by SRB assay; conditions: HT-29, 48 h, read-out: GI; outline: as §1
[9] = Growth inhibition of human HCT15 cells at 10 uM after 48 hrs by SRB assay; conditions: HCT-15, 48 h, read-out: GI; outline: as §1
COLO 205 = experiment: Growth inhibition of human COLO205 cells at 10 uM after 48 hrs by SRB assay; conditions: COLO 205, 48 h, read-out: GI; outline: as §2
NCI-H522 = experiment: Growth inhibition of human NCI-H522 cells at 10 uM after 48 hrs by SRB assay; conditions: NCI-H522, 48 h, read-out: GI; outline: as §1
NCI-H322M = experiment: Growth inhibition of human NCI-H322M cells at 10 uM after 48 hrs by SRB assay; conditions: read-out: GI; outline: as §1
NCI-H23 = experiment: Growth inhibition of human NCI-H23 cells at 10 uM after 48 hrs by SRB assay; conditions: NCI-H23, 48 h, read-out: GI; outline: as §1
[10] = Growth inhibition of human HOP92 cells at 10 uM after 48 hrs by SRB assay; conditions: HOP-92, 48 h, read-out: GI; outline: as §1
NCI-H226 = experiment: Growth inhibition of human NCI-H226 cells at 10 uM after 48 hrs by SRB assay; conditions: NCI-H226, 48 h, read-out: GI; outline: as §1
HOP-62 = experiment: Growth inhibition of human HOP62 cells at 10 uM after 48 hrs by SRB assay; conditions: HOP-62, 48 h, read-out: GI; outline: as §1
[11] = Growth inhibition of human EKVX cells at 10 uM after 48 hrs by SRB assay; conditions: read-out: GI; outline: as §1
SR = experiment: Growth inhibition of human SR cells at 10 uM after 48 hrs by SRB assay; conditions: read-out: GI; outline: as §1
CCRF-CEM = experiment: Growth inhibition of human CCRF-CEM cells at 10 uM after 48 hrs by SRB assay; conditions: read-out: GI; outline: as §2
[12] = Growth inhibition of human OVCAR8 cells at 10 uM after 48 hrs by SRB assay; conditions: OVCAR-8, 48 h, read-out: GI; outline: as §1
SK-MEL-28 = experiment: Growth inhibition of human SK-MEL-28 cells at 10 uM after 48 hrs by SRB assay; conditions: SK-MEL-28, 48 h, read-out: GI; outline: as §1

Structure (SMILES)	inhibition of growth at 10 µM (T47D) [%]	inhibition of growth at 10 µM [1] [%]	inhibition of growth at 10 µM [2] [%]	inhibition of growth at 10 µM (MDA-MB-231) [%]	inhibition of growth at 10 µM (MCF7) [%]	inhibition of growth at 10 µM (DU-145) [%]	inhibition of growth at 10 µM (PC-3) [%]	inhibition of growth at 10 µM [3] [%]	inhibition of growth at 10 µM (SN12C) [%]	inhibition of growth at 10 µM [4] [%]	inhibition of growth at 10 µM (786-0) [%]	inhibition of growth at 10 µM [5] [%]	inhibition of growth at 10 µM [6] [%]	inhibition of growth at 10 µM [7] [%]	inhibition of growth at 10 µM (IGROV-1) [%]	inhibition of growth at 10 µM (SK-MEL-5) [%]	inhibition of growth at 10 µM (MDA-MB-435) [%]	inhibition of growth at 10 µM (M14) [%]	inhibition of growth at 10 µM (Malme-3M) [%]	inhibition of growth at 10 µM (U-251) [%]	further results
Cc1ccc(C(=O)Nc2ccc(Cl)cc2C(=O)Nc2ccccn2)cc1	20	< 10	< 10	< 10	19	11	23	13	< 10	< 10	< 10	< 10	< 10	12	14	39	19	< 10	< 10	< 10	inhibition of growth at 10 µM (SNB-75): 24%; inhibition of growth at 10 µM (SNB-19): < 10%; inhibition of growth at 10 µM [8]: 22%; inhibition of growth at 10 µM (SW-620): < 10%; inhibition of growth at 10 µM (KM12): 11%; inhibition of growth at 10 µM (HT-29): 14%; inhibition of growth at 10 µM [9]: 14%; inhibition of growth at 10 µM (COLO 205): < 10%; inhibition of growth at 10 µM (NCI-H522): 22%; inhibition of growth at 10 µM (NCI-H322M): < 10%; inhibition of growth at 10 µM (NCI-H23): < 10%; inhibition of growth at 10 µM [10]: < 10%; inhibition of growth at 10 µM (NCI-H226): < 10%; inhibition of growth at 10 µM (HOP-62): < 10%; inhibition of growth at 10 µM [11]: 12%; inhibition of growth at 10 µM (SR): < 10%; inhibition of growth at 10 µM (CCRF-CEM): 29%; inhibition of growth at 10 µM [12]: < 10%; inhibition of growth at 10 µM (SK-MEL-28): < 10%
Cc1ccc(-c2nc3ccc(Cl)cc3c3nnnn23)cc1	23	< 10	< 10	27	< 10	< 10	18	24	16	< 10	< 10	< 10	< 10	11	< 10	< 10	13	< 10	< 10	< 10	inhibition of growth at 10 µM (SNB-75): < 10%; inhibition of growth at 10 µM (SNB-19): 11%; inhibition of growth at 10 µM [8]: 18%; inhibition of growth at 10 µM (SW-620): 17%; inhibition of growth at 10 µM (KM12): < 10%; inhibition of growth at 10 µM (HT-29): < 10%; inhibition of growth at 10 µM [9]: < 10%; inhibition of growth at 10 µM (COLO 205): < 10%; inhibition of growth at 10 µM (NCI-H522): 21%; inhibition of growth at 10 µM (NCI-H322M): < 10%; inhibition of growth at 10 µM (NCI-H23): < 10%; inhibition of growth at 10 µM [10]: < 10%; inhibition of growth at 10 µM (NCI-H226): < 10%; inhibition of growth at 10 µM (HOP-62): 51%; inhibition of growth at 10 µM [11]: 11%; inhibition of growth at 10 µM (SR): < 10%; inhibition of growth at 10 µM (CCRF-CEM): < 10%; inhibition of growth at 10 µM [12]: < 10%; inhibition of growth at 10 µM (SK-MEL-28): < 10%
